In ChEMBL document CHEMBL1156117, “Anti-trypanosomatid benzofuroxans and deoxygenated analogues: synthesis using polymer-supported triphenylphosphine, biological evaluation and mechanism of action studies” (Eur J Med Chem, 2009):
Activity calls are given as the source filed them. The calls are words filed in the database; no cut-off is given here.

Key:
Trypanosoma cruzi [1] = test: Induction of free radical production Trypanosoma cruzi microsomal fraction at 1 mM using DMPO and FXN spin trapping by ESR spectroscopic analysis; format: functional; details: Microsome
In short: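 T. cruzi microsomal fraction at 4 mg protein/mL, in 20 mM phosphate buffer pH 7.4 with 1 mM NADPH, 1 mM EDTA and 100 mM DMPO or FXN spin trap. Compound added at 1 mM final, dissolved in spectroscopy-grade DMF. Radical adducts detected by ESR.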

Trypanosoma cruzi [2] = test: Antitrypanosomal activity against Trypanosoma cruzi Tulahuen 2 epimastigotes assessed as parasite growth inhibition after 5 days; format: functional, organism-based
In short: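 Tulahuen 2 epimastigotes grown at 28 °C in BHI-tryptose with 5% foetal calf serum. Late-log cells seeded at 3×10⁶/mL in 24-well plates with compound from DMSO stock (final DMSO ≤0.8%; control 0.8% DMSO). A610 read at day 0 and day 5. Growth inhibition calculated from the corrected absorbance ratio to control; IC50 is the concentration giving 50% of the control ratio.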

Trypanosoma cruzi [3] = test: Antitrypanosomal activity against Trypanosoma cruzi CL Brener epimastigotes assessed as parasite viability after 5 days by MTT assay; format: functional, organism-based; details: 120 h
In short: (§1)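 Promastigotes (L. braziliensis, L. pifanoi) grown at 28 °C in axenic RPMI with 5% FBS. T. cruzi CL Brener epimastigotes grown in BHI-tryptose with 5% foetal serum. 24-well plates, 1 mL/well, seeded from exponential-phase culture. Compounds in DMSO, added at several concentrations (0.5–50.0) and kept 5 days. Then MTT 0.4 mg/mL for 3 h at 37 °C. Formazan dissolved in DMSO, OD595 read. Triplicate per concentration, six growth controls. Cytotoxicity % calculated against growth and medium blanks, IC50 derived.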

[4] = target: Cruzipain (Trypanosoma cruzi) (UniProt P25779); test: Inhibition of Trypanosoma cruzi cruzipain at 100 uM
Sequence of Cruzipain (Trypanosoma cruzi) (P25779 123-467 limits assumed): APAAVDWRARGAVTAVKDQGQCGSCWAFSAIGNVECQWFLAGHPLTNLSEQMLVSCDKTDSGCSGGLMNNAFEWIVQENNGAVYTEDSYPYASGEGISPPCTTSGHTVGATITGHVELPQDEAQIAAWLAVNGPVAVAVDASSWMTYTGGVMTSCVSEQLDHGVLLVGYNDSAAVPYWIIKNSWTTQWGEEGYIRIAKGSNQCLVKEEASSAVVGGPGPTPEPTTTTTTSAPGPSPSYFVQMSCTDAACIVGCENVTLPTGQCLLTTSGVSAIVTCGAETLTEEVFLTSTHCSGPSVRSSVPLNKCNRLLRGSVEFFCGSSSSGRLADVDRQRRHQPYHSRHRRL

[5] = target: Cruzipain (Trypanosoma cruzi) (UniProt P25779); test: Inhibition of Trypanosoma cruzi cruzipain at 25 uM
[6] = target: Cruzipain (Trypanosoma cruzi) (UniProt P25779); test: Inhibition of Trypanosoma cruzi cruzipain at 50 uM
Trypanosoma cruzi [7] = test: Inhibition of Trypanosoma cruzi Tulahuen 2 mitochondrial dehydrogenase at 20 uM after 120 mins by MTT assay relative to control
In short: (§2)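 10⁶ parasites/well (T. cruzi Tulahuen 2 or Y epimastigotes, or L. braziliensis LTB300 promastigotes) in 500 µL medium with 20 µM compound, at 28 °C for up to 240 min; untreated duplicate wells served as time-matched controls. MTT (5 mg/mL stock in PBS) added for 2 h, stopped with acidic isopropanol, A570 read. Activity expressed as % of untreated parasites.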

[8] = Selectivity index, ratio of IC50 for mouse J774 macrophages to IC50 for Trypanosoma cruzi Tulahuen 2 epimastigotes
J774 = test: Cytotoxicity against mouse J774 macrophages after 48 hrs by MTT assay; format: cell-based
In short: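 Exposed to compounds (1.0–400.0) for 48 h, washed with PBS, then MTT 0.4 mg/mL for 3 h. Formazan dissolved in DMSO, OD595 read. Triplicate per concentration, six growth controls. % cytotoxicity calculated against blanks.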

Trypanosoma cruzi [9] = test: Antitrypanosomal activity against Trypanosoma cruzi epimastigotes; format: functional, organism-based
Leishmania braziliensis [10] = test: Antileishmanial activity against Leishmania braziliensis MHOM/BR/00/LTB300 promastigotes assessed as parasite viability after 5 days by MTT assay; format: functional, organism-based; details: MHOM/BR/00/LTB300, 120 h; in short: as §1
Leishmania pifanoi = test: Antileishmanial activity against Leishmania pifanoi MHOM/VE/57/LV135 promastigotes assessed as parasite viability after 5 days by MTT assay; format: functional, organism-based; details: MHOM/VE/57/LV135, 120 h; in short: as §1
Leishmania braziliensis [11] = test: Inhibition of Leishmania braziliensis MHOM/BR/00/LTB300 promastigotes mitochondrial dehydrogenase at 20 uM by MTT assay relative to control; details: TDE = time-dependent effect; in short: as §2
Trypanosoma cruzi [12] = test: Inhibition of Trypanosoma cruzi Y mitochondrial dehydrogenase at 20 uM after 120 mins by MTT assay relative to control; in short: as §2
Leishmania braziliensis [13] = test: Ratio of compound IC50 to Miltefosine IC50 for Leishmania braziliensis MHOM/BR/00/LTB300 promastigotes; format: functional
[14] = Trypanosoma cruzi, Tulahuen 2, 120 h

With O=S(=O)(/C=C\c1ccc2no[n+]([O-])c2c1)c1ccc(F)cc1 the Activity (Trypanosoma cruzi [1]) was “Active”, the IC50 (Trypanosoma cruzi [2]; [14]) was 2.7 µM and the IC50 (Trypanosoma cruzi [3]) was 2.9 µM. It also gave an inhibition [4] of 0%, an inhibition [5] of 0% and an inhibition [6] of 0%.
Compound O=S(=O)(C=Cc1ccc2no[n+]([O-])c2c1)c1ccc(F)cc1 has an inhibition (Trypanosoma cruzi [7]) of 17.6%.
For O=C(/C=C/c1ccc2no[n+]([O-])c2c1)c1ccc([N+](=O)[O-])cc1, the IC50 (Trypanosoma cruzi [2]; [14]) was 2.4 µM, the “Selectivity Index” value [8] was 13.3 and the IC50 (J774; Mus musculus, J774, 48 h) was 32 µM.
In the case of O=C(/C=C/c1ccc2nonc2c1)c1ccc([N+](=O)[O-])cc1, the IC50 (Trypanosoma cruzi [2]; [14]) is reported as over 100 µM, the “Selectivity Index” value [8] is reported as under 1.3 and the IC50 (J774; Mus musculus, J774, 48 h) is reported as 131 µM.
For [O-][n+]1onc2ccc(/C=C/[S+]([O-])c3ccccc3)cc21 (stereo in doubt; 3E), the IC50 (Trypanosoma cruzi [9]) was 2.6 µM, the IC50 (Leishmania braziliensis [10]) was 31.5 µM and the “Selectivity Index” value [8] was 11.5. It also gave an IC50 (J774; j774) of 30 µM.
In the case of [O-][n+]1onc2ccc(/C=C/[S+]([O-])c3ccc(F)cc3)cc21 (configuration not stated), the IC50 (Trypanosoma cruzi [2]; [14]) is reported as 4.5 µM and the IC50 (Trypanosoma cruzi [3]) is reported as 6.2 µM.
Compound O=S(=O)(/C=C\c1ccc2no[n+]([O-])c2c1)c1ccc(Cl)cc1 has an IC50 (Trypanosoma cruzi [2]; [14]) of 1.3 µM and an IC50 (Trypanosoma cruzi [3]) of 2.3 µM.
In the case of [O-][n+]1onc2ccc(/C=C\Sc3ccc(F)cc3)cc21, the Activity (Trypanosoma cruzi [1]) is reported as “Active”, the IC50 (Trypanosoma cruzi [2]; [14]) is reported as 12 µM and the IC50 (Leishmania pifanoi) is reported as 4.5 µM. For the same compound, the IC50 (Trypanosoma cruzi [3]) was 5.9 µM and the IC50 (Leishmania braziliensis [10]) was 1.7 µM.
With COc1ccc(C(=O)/C=C/c2ccc3no[n+]([O-])c3c2)cc1 (stereo in doubt; 11) the IC50 (Trypanosoma cruzi [2]) was 4.1 µM, the inhibition [4] was 13% and the “Selectivity Index” value [8] was 7.6. For the same compound, the IC50 (J774; j774) was 31 µM.
With C=CS(=O)(=O)Cc1ccc2no[n+]([O-])c2c1 the Activity (Leishmania braziliensis [11]) was “tde”, the IC50 (Trypanosoma cruzi [9]) was 14.6 µM and the IC50 (Leishmania braziliensis [10]) was 16.8 µM. For the same compound, the inhibition (Trypanosoma cruzi [7]) was 58.5%.
In the case of [O-][n+]1onc2ccc(C=CSc3ccccc3)cc21, the “Selectivity Index” value [8] is reported as 10, the IC50 (J774; Mus musculus, J774, 48 h) is reported as 30 µM and the inhibition (Trypanosoma cruzi [7]) is reported as 14.5%.
In the case of O=S(=O)(/C=C/c1ccc2no[n+]([O-])c2c1)c1ccccc1 (stereo in doubt; 4E), the IC50 (Trypanosoma cruzi [9]) is reported as 1.6 µM, the IC50 (Leishmania braziliensis [10]) is reported as 21.5 µM and the “Selectivity Index” value [8] is reported as 10. It also gave an IC50 (J774; j774) of 16 µM.
In the case of [O-][n+]1onc2ccc(/C=C/c3ccccc3)cc21, the IC50 (Trypanosoma cruzi [9]) is reported as 10.7 µM.
In the case of [O-][n+]1onc2ccc(/C=C\[S+]([O-])c3ccc(F)cc3)cc21 (configuration not stated), the IC50 (Trypanosoma cruzi [2]; [14]) is reported as 1.6 µM and the IC50 (Trypanosoma cruzi [3]) is reported as 3.2 µM.
With O=S(=O)(/C=C\c1ccc2no[n+]([O-])c2c1)c1ccccc1 the IC50 (Trypanosoma cruzi [9]) was 1.1 µM, the IC50 (Leishmania braziliensis [10]) was 10.8 µM and the “Selectivity Index” value [8] was 10. It also gave an IC50 (J774; Mus musculus, J774, 48 h) of 11 µM.
Cc1ccc([S+]([O-])/C=C/c2ccc3no[n+]([O-])c3c2)cc1 (configuration not stated) showed an IC50 (Trypanosoma cruzi [2]; [14]) of 4.6 µM and an IC50 (Trypanosoma cruzi [3]) of 6 µM.
With [O-][n+]1onc2ccc(/C=C/Sc3ccccc3)cc21 the IC50 (Leishmania pifanoi) was 4.3 µM, the IC50 (Trypanosoma cruzi [9]) was 2.6 µM and the IC50 (Leishmania braziliensis [10]) was 1.5 µM.
O=C(/C=C/c1ccc2no[n+]([O-])c2c1)c1ccccc1 gave an IC50 (Trypanosoma cruzi [2]; [14]) of 5 µM, an inhibition [4] of 0% and an inhibition [5] of 0%. For the same compound, the “Selectivity Index” value [8] was 9.4, the IC50 (J774; Mus musculus, J774, 48 h) was 47 µM and the inhibition (Trypanosoma cruzi [7]) was 21.8%. The inhibition [6] was 0%.
Compound O=S(=O)(C=Cc1ccc2no[n+]([O-])c2c1)c1ccc(Cl)cc1 has an inhibition (Trypanosoma cruzi [7]) of 4%.
For [O-][n+]1onc2ccc(/C=C\[S+]([O-])c3ccccc3)cc21 (configuration not stated), the Activity (Leishmania braziliensis [11]) was “tde”, the IC50 (Trypanosoma cruzi [9]) was 0.7 µM and the inhibition (Trypanosoma cruzi [12]) was 25%. The IC50 (Leishmania braziliensis [10]) was 4.6 µM, the “Selectivity Index” value [8] was 20 and the IC50 (J774; Mus musculus, J774, 48 h) was 14 µM.
For [O-][n+]1onc2ccc(/C=C/Sc3ccc(Cl)cc3)cc21, the IC50 (Trypanosoma cruzi [2]; [14]) was 1.9 µM, the “Ratio IC50” value (Leishmania braziliensis [13]) was 10 and the IC50 (Leishmania pifanoi) was 4.6 µM. The IC50 (Trypanosoma cruzi [3]) was 1 µM and the IC50 (Leishmania braziliensis [10]) was 0.9 µM.
